Our source for the IC50 values is ChEMBL document CHEMBL1240452, “Synthesis and toxicity towards normal and cancer cell lines of benzimidazolequinones containing fused aromatic rings and 2-aromatic ring substituents” (Eur J Med Chem, 2010).

Bounds are passed on as bounds.

Type in all cases: functional, cell-based
The subject of one test is HeLa. The test is described as follows: Cytotoxicity against human HeLa cells after 72 hrs by MTT assay. The essentials:
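HeLa (CCL-2) cervical cancer cells, maintained in DMEM with 10% heat-inactivated FBS, penicillin-streptomycin, 2 mM L-glutamine and non-essential amino acids, plated at 1000 cells/well. Aerobic 72 h exposure at 37 °C, then 3 h MTT; formazan taken up in DMSO, read at 550/690 nm. Viability as % DMSO-only value, ≥3 independent experiments; IC50 by nonlinear regression.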
In general terms: Tetrazolium dyes change colour on reduction, which living cells bring about.

A further test deals with DU-145. Put plainly: Cytotoxicity against human DU145 cells after 72 hrs by MTT assay. To be noted: DU-145, 72 h. The essentials:
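DU145 prostate cancer cells, grown in RPMI-1640 with 10% heat-inactivated FBS, penicillin-streptomycin and 2 mM L-glutamine, seeded at 2000 cells/well. Treated aerobically for 72 h at 37 °C, then incubated 3 h with MTT. Formazan dissolved in DMSO; A550 read against 690 nm reference. Viability as % of DMSO-only wells, mean of ≥3 independent experiments; IC50 from nonlinear regression of dose-response curves.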

A short description of test [1]: Cytotoxicity against human GM00637 cells after 72 hrs by MTT assay. The conditions noted are these: GM00637, 72 h. In short, it runs like this: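 Normal human skin fibroblasts GM00637, seeded at 10,000 cells/well and exposed aerobically for 72 h at 37 °C. MTT added for a final 3 h; formazan crystals dissolved in DMSO; absorbance 550 nm with 690 nm reference. Viability relative to DMSO-only control, from at least three independent experiments; IC50 estimated by nonlinear regression of dose-response data.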

In the case of `CC1Cn2c(nc3c2C(=O)C=CC3=O)-c2ccccc21` (stereo not drawn), the IC50 (as a rule, the concentration at which inhibition is half-maximal) with HeLa is 1490 nM; in the test on DU-145, 1090 nM; in test [1], 1650 nM.
For `CC1Cn2c(nc3c2C(=O)C=CC3=O)-c2cccnc21` (stereo not drawn), in that order: 1510 nM, 700 nM and 740 nM.
Turning to `CCn1c(-c2ccccc2)nc2c1C(=O)C=CC2=O`, the results for the IC50 (with HeLa; with DU-145; in test [1]) were 180 nM, 70 nM and 150 nM, respectively.
For `CCn1c(-c2cccnc2)nc2c1C(=O)C=CC2=O`, in that order: 1500 nM, 1270 nM and 480 nM.
For `CC1Cn2c(nc3c2C(=O)C=CC3=O)-c2ccc3ccccc3c21` (stereo not drawn), in that order: 1170 nM, 780 nM and 2440 nM.
Turning to `CCn1c(-c2ccc3ccccc3c2)nc2c1C(=O)C=CC2=O`, the results for the half-maximal inhibitory concentration (IC50) (in the test on HeLa; in the test on DU-145; in test [1]) were 70 nM, 60 nM and 40 nM, respectively.
In the case of `CC1Cn2c(nc3ccccc32)-c2ccc3ccccc3c21` (stereo not drawn), the IC50 (in the test on HeLa; in test [1]) was more than 10000 nM in each case.
As to `CO[C@@]12[C@H](COC(N)=O)C3=C(C(=O)C(C)=C(N)C3=O)N1C[C@@H]1N[C@@H]12` [MITOMYCIN], the IC50 in the test on HeLa stood at 270 nM; in the test on DU-145, 170 nM; in test [1], 460 nM.
